Laboratory results reported in ChEMBL document CHEMBL1123436, “Comparative toxicities and analgesic activities of three monomethylated analogues of acetaminophen” (J Med Chem, 1986).

Experiments:
Mus musculus [1] = assay: Urinary Metabolic (3-methoxyacetaminophen) profile in the mouse 24 hr after dose of 3 mmol/kg of the compound; format: ADME, organism-based, Urine; settings: in vivo
Mus musculus [2] = assay: Time course of Distribution of Radioactivity in Mice intestine after 3 mmol/kg dose of the Compound after 24 h; format: ADME, organism-based; settings: in vivo
How it was run: (§1)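 Groups of 12 mice given [acetyl-14C]-labelled drug ip, 3 mmol/kg (0.45 mCi/mmol), housed individually with urine/feces separation. Four killed at each of 1, 3 and 24 h by exsanguination. Tissues (~100 mg) digested in Soluene 350; blood digested and peroxide-bleached; feces freeze-dried, rehydrated, digested and bleached. Scintillation counting; nmol equiv/mg tissue or per mL blood/urine, means ± SE (N = 4).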

Mus musculus [3] = assay: Time course of Distribution of Radioactivity in Mice feces after 3 mmol/kg dose of the Compound after 1 hr; format: ADME, organism-based; settings: in vivo; how it was run: as §1
Mus musculus [4] = assay: Urinary Metabolic (3-hydroxyacetaminophen) profile in the mouse 24 h after dose of 3 mmol/kg of the compound; format: ADME, organism-based, Urine; settings: in vivo
Mus musculus [5] = assay: Time course of Distribution of Radioactivity in Mice lungs/heart after 3 mmol/kg dose of the Compound after 1 h; format: ADME, organism-based, Lung; settings: in vivo; how it was run: as §1
Mus musculus [6] = assay: Time course of Distribution of Radioactivity in Mice Urine after 3 mmol/kg dose of the Compound after 24 h; format: ADME, organism-based; settings: in vivo; how it was run: as §1
Mus musculus [7] = assay: Time course of Distribution of Radioactivity in Mice intestine after 3 mmol/kg dose of the Compound after 1 h; format: ADME, organism-based; settings: in vivo; how it was run: as §1
Mus musculus [8] = assay: Time course of Distribution of Radioactivity in Mice blood after 3 mmol/kg dose of the Compound after 24 h; format: ADME, organism-based; settings: in vivo; how it was run: as §1
Mus musculus [9] = assay: Urinary Metabolic (Acetaminophen) profile in the mouse 24 h after dose of 3 mmol/kg of the compound; format: ADME, organism-based, Urine; settings: in vivo
Mus musculus [10] = assay: (§2) Hepatotoxicity in Swiss-Webster Mice Caused by compound at 750 mg/kg (i.p.) dose; format: functional; settings: route intraperitoneal
How it was run: (§3)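 Male Swiss-Webster mice (20 g), groups of 10, were given a single ip dose of drug in saline with no pretreatment. Survivors were decapitated at 24 h and counted. Plasma ALT was measured, and liver sections (formalin-fixed, paraffin, H&E) were scored for necrosis severity in survivors. Values are means ± SE.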

Mus musculus [11] = assay: Time course of Distribution of Radioactivity in Mice intestine after 3 mmol/kg dose of the Compound after 3 h; format: ADME, organism-based; settings: in vivo; how it was run: as §1
Mus musculus [12] = assay: Time course of Distribution of Radioactivity in Mice Liver after 3 mmol/kg dose of the Compound after 24 h; format: ADME, organism-based; settings: in vivo; how it was run: as §1
Mus musculus [13] = assay: (§4) Hepatotoxicity in Swiss-Webster Mice Caused by compound at 400 mg/kg (i.p.) dose; format: functional; settings: route intraperitoneal; how it was run: as §3
Mus musculus [14] = assay: Time course of Distribution of Radioactivity in Mice stomach after 3 mmol/kg dose of the Compound after 24 h; format: ADME, organism-based; settings: in vivo; how it was run: as §1
Mus musculus [15] = assay: Urinary Metabolic (3-(methylthio)acetaminophen) profile in the mouse 24 h after dose of 3 mmol/kg of the compound; format: ADME, organism-based, Urine; settings: in vivo
Mus musculus [16] = assay: Hepatotoxicity in Swiss-Webster Mice Caused by compound at 400 mg/kg (i.p.) dose; 8/10; format: functional; settings: route intraperitoneal; how it was run: as §3
Mus musculus [17] = assay: Time course of Distribution of Radioactivity in Mice Liver after 3 mmol/kg dose of the Compound after 3 h; format: ADME, organism-based; settings: in vivo; how it was run: as §1
Mus musculus [18] = assay: Time course of Distribution of Radioactivity in Mice Urine after 3 mmol/kg dose of the Compound after 3 h; format: ADME, organism-based; settings: in vivo; how it was run: as §1
Mus musculus [19] = assay: Time course of Distribution of Radioactivity in Mice lungs/heart after 3 mmol/kg dose of the Compound after 3 h; format: ADME, organism-based, Lung; settings: in vivo; how it was run: as §1
Mus musculus [20] = assay: Urinary Metabolic (3-cysteinnylacetaminophen) profile in the mouse 24 hr after dose of 3 mmol/kg of the compound; format: ADME, organism-based, Urine; settings: in vivo
Mus musculus [21] = assay: Time course of Distribution of Radioactivity in Mice brain after 3 mmol/kg dose of the Compound after 3 h; format: ADME, organism-based; settings: in vivo; how it was run: as §1
Mus musculus [22] = assay: as §4; format: functional, organism-based; parameters: dose 400 mg/kg; how it was run: as §3
Mus musculus [23] = assay: Time course of Distribution of Radioactivity in Mice kidney after 3 mmol/kg dose of the Compound after 24 h; format: ADME, organism-based; settings: in vivo; how it was run: as §1
Mus musculus [24] = assay: Time course of Distribution of Radioactivity in Mice Urine after 3 mmol/kg dose of the Compound after 1 h; format: ADME, organism-based; settings: in vivo; how it was run: as §1
Mus musculus [25] = assay: Time course of Distribution of Radioactivity in Mice blood after 3 mmol/kg dose of the Compound after 1 h; format: ADME, organism-based; settings: in vivo; how it was run: as §1
Mus musculus [26] = assay: Time course of Distribution of Radioactivity in Mice stomach after 3 mmol/kg dose of the Compound after 1 h; format: ADME, organism-based; settings: in vivo; how it was run: as §1
Mus musculus [27] = assay: Urinary Metabolic (acetaminophen-3-mecapturate) profile in the mouse 24 hr after dose of 3 mmol/kg of the compound; format: ADME, organism-based, Urine; settings: in vivo
Mus musculus [28] = assay: as §2; format: functional, organism-based; parameters: dose 750 mg/kg; how it was run: as §3
Mus musculus [29] = assay: Time course of Distribution of Radioactivity in Mice Liver after 3 mmol/kg dose of the Compound after 1 h; format: ADME, organism-based; settings: in vivo; how it was run: as §1
Mus musculus [30] = assay: Hepatotoxicity in Swiss-Webster Mice Caused by compound at 750 mg/kg (i.p.) dose; 4/10; format: functional; settings: route intraperitoneal; how it was run: as §3
Mus musculus [31] = assay: Time course of Distribution of Radioactivity in Mice stomach after 3 mmol/kg dose of the Compound after 3 h; format: ADME, organism-based; settings: in vivo; how it was run: as §1
Mus musculus [32] = assay: Time course of Distribution of Radioactivity in Mice feces after 3 mmol/kg dose of the Compound after 24 h; format: ADME, organism-based; settings: in vivo; how it was run: as §1
Mus musculus [33] = assay: Time course of Distribution of Radioactivity in Mice spleen after 3 mmol/kg dose of the Compound after 1 h; format: ADME, organism-based; settings: in vivo; how it was run: as §1
Mus musculus [34] = assay: Time course of Distribution of Radioactivity in Mice spleen after 3 mmol/kg dose of the Compound after 3 h; format: ADME, organism-based; settings: in vivo; how it was run: as §1
Mus musculus [35] = assay: Time course of Distribution of Radioactivity in Mice kidney after 3 mmol/kg dose of the Compound after 1 h; format: ADME, organism-based; settings: in vivo; how it was run: as §1
Mus musculus [36] = assay: Time course of Distribution of Radioactivity in Mice brain after 3 mmol/kg dose of the Compound after 1 h; format: ADME, organism-based; settings: in vivo; how it was run: as §1
Mus musculus [37] = assay: Time course of Distribution of Radioactivity in Mice kidney after 3 mmol/kg dose of the Compound after 3 h; format: ADME, organism-based; settings: in vivo; how it was run: as §1
Mus musculus [38] = assay: Time course of Distribution of Radioactivity in Mice spleen after 3 mmol/kg dose of the Compound after 24 h; format: ADME, organism-based; settings: in vivo; how it was run: as §1
Mus musculus [39] = assay: Time course of Distribution of Radioactivity in Mice blood after 3 mmol/kg dose of the Compound after 3 h; format: ADME, organism-based; settings: in vivo; how it was run: as §1
Mus musculus [40] = assay: Time course of Distribution of Radioactivity in Mice brain after 3 mmol/kg dose of the Compound after 24 h; format: ADME, organism-based; settings: in vivo; how it was run: as §1
Mus musculus [41] = species: Mus musculus; assay: Analgesic activity determined in mice using the Bradykinin-induced Writhing test; format: functional
How it was run: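 Male CD1 mice (15–20 g), test drug given orally 15 min before bradykinin ip (4 μg in 0.2 mL sterile water), then a second bradykinin injection (0.2 μg/0.1 mL) 15 min later. Writhing was scored over the next 10 min, with control groups of 10 mice. ED50 was derived by log-probit analysis from at least five doses, with 95% limits.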

Mus musculus [42] = assay: Time course of Distribution of Radioactivity in Mice feces after 3 mmol/kg dose of the Compound after 3 h; format: ADME, organism-based; settings: in vivo; how it was run: as §1
Mus musculus [43] = assay: Time course of Distribution of Radioactivity in Mice lungs/heart after 3 mmol/kg dose of the Compound after 24 h; format: ADME, organism-based, Lung; settings: in vivo; how it was run: as §1

CC(=O)Nc1ccc(O)cc1 [ACETAMINOPHEN]
Administered dose (Mus musculus [1]): 1.1% | Radioactivity (Mus musculus [2]): 0.92 nM equiv (mg of tissue)-1 | Radioactivity (Mus musculus [3]): 0.09 nM equiv mg-1 | Administered dose (Mus musculus [4]): 0.4% | Radioactivity (Mus musculus [5]): 1.13 nM equiv (mg of tissue)-1 | Radioactivity (Mus musculus [6]): 6005 nM equiv (ml of urine)-1 | Radioactivity (Mus musculus [7]): 2.19 nM equiv (mg of tissue)-1 | Radioactivity (Mus musculus [8]): 19.2 nM equiv (ml of blood)-1 | Administered dose (Mus musculus [9]): 68.8% | Hepatic necrosis in survivors (Mus musculus [10]): 3.25 | Radioactivity (Mus musculus [11]): 1.08 nM equiv (mg of tissue)-1 | Radioactivity (Mus musculus [12]): 0.58 nM equiv (mg of tissue)-1 | Hepatic necrosis in survivors (Mus musculus [13]): 1.13 | Radioactivity (Mus musculus [14]): 0.15 nM equiv (mg of tissue)-1 | Administered dose (Mus musculus [15]): 2.3% | Survivors at 24 h (Mus musculus [16]): 8 | Radioactivity (Mus musculus [17]): 0.73 nM equiv (mg of tissue)-1 | Radioactivity (Mus musculus [18]): 3880 nM equiv (ml of urine)-1 | Radioactivity (Mus musculus [19]): 0.2 nM equiv (mg of tissue)-1 | Administered dose (Mus musculus [20]): 18.5% | Radioactivity (Mus musculus [21]): 0.24 nM equiv (mg of tissue)-1 | Plasma ALT at 24 h (Mus musculus [22]): 1550 mU ml-1 | Radioactivity (Mus musculus [23]): 0.21 nM equiv (mg of tissue)-1 | Radioactivity (Mus musculus [24]): 12.4 nM equiv (ml of urine)-1 | Radioactivity (Mus musculus [25]): 1605 nM equiv (ml of blood)-1 | Radioactivity (Mus musculus [26]): 1.13 nM equiv (mg of tissue)-1 | Administered dose (Mus musculus [27]): 2% | Plasma ALT at 24 h (Mus musculus [28]): 4030 mU ml-1 | Radioactivity (Mus musculus [29]): 2.89 nM equiv (mg of tissue)-1 | Survivors at 24 h (Mus musculus [30]): 4 | Radioactivity (Mus musculus [31]): 0.71 nM equiv (mg of tissue)-1 | Radioactivity (Mus musculus [32]): 15.3 nM equiv mg-1 | Radioactivity (Mus musculus [33]): 1.55 nM equiv (mg of tissue)-1 | Radioactivity (Mus musculus [34]): 0.29 nM equiv (mg of tissue)-1 | Radioactivity (Mus musculus [35]): 2.45 nM equiv (mg of tissue)-1 | Radioactivity (Mus musculus [36]): 1.22 nM equiv (mg of tissue)-1 | Radioactivity (Mus musculus [37]): 1.19 nM equiv (mg of tissue)-1 | Radioactivity (Mus musculus [38]): 0.04 nM equiv (mg of tissue)-1 | Radioactivity (Mus musculus [39]): 544 nM equiv (ml of blood)-1 | Radioactivity (Mus musculus [40]): 0.05 nM equiv (mg of tissue)-1 | ED50 (Mus musculus [41]): 84.3 mg/kg | Radioactivity (Mus musculus [42]): 1.52 nM equiv mg-1 | Radioactivity (Mus musculus [43]): 0.11 nM equiv (mg of tissue)-1
